# PP1 counter: PP1-alpha (human) inhibition in PP5 counter-screen; P62136; purified PP1alpha, OMFP fluorescence; inhibition, % at 6.7 µM; 0.9% of 320,000 active;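 active = inhibition above the mean inhibition of all tested compounds plus 3 SD, computed separately for each screening campaign, cut at about 15% in these data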
# Target sequence (P62136 whole entry, looked up): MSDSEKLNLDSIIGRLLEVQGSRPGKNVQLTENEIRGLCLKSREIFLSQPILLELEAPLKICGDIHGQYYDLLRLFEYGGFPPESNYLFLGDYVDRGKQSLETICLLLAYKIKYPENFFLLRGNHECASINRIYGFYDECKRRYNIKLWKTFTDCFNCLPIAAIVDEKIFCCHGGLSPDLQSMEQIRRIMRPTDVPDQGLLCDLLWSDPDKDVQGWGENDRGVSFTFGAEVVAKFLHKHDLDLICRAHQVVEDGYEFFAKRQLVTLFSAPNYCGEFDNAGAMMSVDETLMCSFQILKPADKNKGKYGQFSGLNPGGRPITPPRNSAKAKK
# HIF activator: HIF pathway transcriptional activation | U2OS HRE-luciferase reporter, luminescence; normalized: DMSO 0%, desferrioxamine 100% | activation, % at 7.5 µM (by protocol) | 0.32% of 300,000 active;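 active = mean activation of at least 10% of the iron chelator positive control signal, with at least half of replicates also reaching 10%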
# NS3 helicase inh: inhibitors of Hepatitis C virus NS3 helicase. NS3 helicase DNA unwinding, Cy5 molecular beacon fluorescence. inhibition, % at 10.9 µM. 0.56% of 290,000 active;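 active = inhibition above the mean of all tested compounds plus 3 SD, set per campaign, cut at about 35% in these data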;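 also: 0% = DMSO wells and 100% = thioflavine S control wells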
#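 System: Hepatitis C virus NS3 helicase domain fragment enzyme | Reagent: Annealed dual-labelled DNA beacon duplex, ATP-started | Compound dosing: 10.9 µM single point, 0.8% DMSO | Incubation: 1 h reaction at 25 °C, ATP-initiated | Technique: Cy5 fluorescence | Evaluation: Percent inhibition from t60/t0 fluorescence ratio | Benchmarks: Low DMSO, high thioflavine S at 110 µM | Replication: Singlicate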
# DNA FID counter-1: fluorescent intercalator displacement, NS3 helicase counter-screen. DNA fluorescent intercalator displacement, fluorescence. inhibition, % at 7.9 µM. 0.17% of 290,000 active;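 also: 0% = vehicle and 100% = reference compound; higher means more ethidium bromide displaced from hairpin DNA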
# PP5 primary: PP5 (human) phosphatase inhibition | P53041 | purified PP5c, OMFP substrate fluorescence | inhibition, % at 6.7 µM | 0.18% of 320,000 active | AID 1987;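 active = inhibition above the campaign's mean inhibition across all tested compounds plus 3 SD, cut at about 9.5% in these data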;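 also: 0% = DMSO only and 100% = 100 µM cantharidin control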
# NS3 helicase cf: confirmation of Hepatitis C virus NS3 helicase inhibitors | shares compounds with NS3 helicase inh | NS3 helicase DNA unwinding, Cy5 molecular beacon fluorescence | inhibition, % at 10.9 µM | 31% of 1,600 active | AID 1943;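 active = inhibition above the mean of all tested compounds plus 3 SD, cutoff set per campaign, cut at about 36% in these data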
# DNA FID counter-2: intercalator displacement, NS3 helicase counter-screen | 4% of 1,600 active | inhibition, % at 7.9 µM | shares compounds with NS3 helicase inh | DNA fluorescent intercalator displacement, fluorescence;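 also: 0% = vehicle and 100% = reference compound; higher means more displacement of ethidium bromide from the DNA hairpin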
# FID counter DR: counter-screen for HCV NS3 helicase inhibitors: DNA intercalator displacement dose response. shares compounds with NS3 helicase inh. fluorescent intercalator displacement from DNA, fluorescence. IC50, µM. 120 tested, under 10 active; call rule not given here
# Numbers without * were called inactive; . = no result shown. Compounds with a hit are over-represented: about 1.9% of the library has one in this group of screens. Rule as the data show it, unless noted: active = inhibition above about 37%; inactive = the rest.
SMILES,PP1 counter,HIF activator,NS3 helicase inh,DNA FID counter-1,PP5 primary,NS3 helicase cf,DNA FID counter-2,others
CCCN1CCN(C(=O)C(NC(=O)c2ccco2)C(C)C)CC1 (stereo not given),0,0,6,-6,2,.,.,
Cc1cc(C)c2c(c1)NC(C(=O)O)C1CC=CC21 (stereo not given),13,-7,44*,-14,-5,98*,-7,FID counter DR=>79
COc1ccc(OC)c(N(CC(=O)Nc2ccc3c(c2)OCCO3)S(C)(=O)=O)c1,-2,0,2,-9,-1,.,.,
Oc1c(Cl)cc(Cl)cc1/C=N/NC(=S)NC1CC2C=CC1C2 (stereo not given),9,2,48*,-17,0,52*,8,FID counter DR=>79
C/C(=N/OC(=O)C1CC12CCC2)c1ccc(Br)cc1 (stereo not given),-4,0,-3,-5,1,.,.,
O=C(C1=C[C@H](c2ccccc2)C[C@H](OCCCCO)O1)N1CCOCC1,4,0,-2,-8,2,.,.,
CCCCNC(=O)COC(=O)c1c2c(nc3ccccc13)/C(=C/c1cccs1)CC2,12,.,38*,-12,3,-12,-6,
CCOC(=O)C1(Cc2cccc(Cl)c2)CCCN(C(=O)CCN2CCCC2=O)C1 (stereo not given),0,0,65*,-38,4,-12,-38,
Cc1sc(NC(=O)CSc2nnc(-c3ccccc3)o2)c(C#N)c1C,0,1,38*,-14,-1,-2,-22,
CC(=O)C1=C(O)C(=O)N(Cc2ccccc2)C1c1ccc(Br)cc1 (stereo not given),6,-1,41*,-29,-1,22,-9,
O=C(/C=C/c1ccco1)N(Cc1ccc(Cl)cc1)C1CCS(=O)(=O)C1 (stereo not given),1,0,42*,-24,-1,0,-23,
Cc1occc1C(=O)NNC(=S)NC(=O)COc1ccc(Cl)cc1Cl,0,0,72*,-19,-2,58*,-6,FID counter DR=>79
O=C1NC(=O)/C(=C\c2ccccc2Oc2ccc(F)c(F)c2)S1,4,0,55*,-9,1,26,-1,
O=C(CSc1ccccc1)Nc1nccs1,-5,1,-5,-1,1,.,.,
CN(C)c1ccc(N=Nc2ccc(C(=O)O)cc2)cc1,1,-37,63*,-10,6,-20,-3,
O=C(Nc1ccc2c(c1)OCO2)Nc1ccc2c(c1)OCO2,-4,3,-1,3,1,.,.,
COc1ccc(CCN2C(=O)CC(Nc3ccc(N4CCOCC4)cc3)C2=O)cc1OC (stereo not given),5,0,46*,-37,1,2,-18,
CC1Sc2ccc(S(=O)(=O)CCC(=O)NC3CCCC(C)C3C)cc2NC1=O (stereo not given),0,0,54*,-46,-1,-13,-31,
O=C(N/N=C/c1ccc([N+](=O)[O-])o1)c1cc(-c2cccc(Br)c2)nc2ccccc12,16*,0,41*,-18,5,38*,18,
Cc1cc(O)c(C(=O)/C=C/c2ccc(C(C)C)cc2)c(=O)o1,.,9,29,-30,.,.,.,
Cc1c(NC(=O)c2nn3c(C(F)(F)F)cc(-c4ccccc4)nc3c2Cl)c(=O)n(-c2ccccc2)n1C,0,-1,37*,1,0,-14,-34,
O=C(Nc1ccc(Oc2ccc(Cl)cc2)c(Cl)c1)c1cc(I)cc(I)c1O,-1,0,47*,17,-2,84*,33,
O=C(NNC1CC(=O)N(c2ccccc2)C1=O)c1ccc(COc2ccccc2Cl)o1 (stereo not given),-4,0,60*,-69,3,-12,-27,
O=C(CSc1nc2c(c(=O)[nH]1)CCC2)Nc1cccc(F)c1,0,1,-5,-4,0,.,.,
O=C(CSc1nnc(-c2ccc(C(F)(F)F)cn2)s1)c1ccccc1,-6,0,-6,2,0,.,.,
SMILES,PP1 counter,HIF activator,NS3 helicase inh,DNA FID counter-1,PP5 primary,NS3 helicase cf,DNA FID counter-2,others
CC(C)CSc1oc(-c2ccco2)nc1S(=O)(=O)c1ccccc1,-4,0,40*,-23,1,-23,-27,
O=C(N/N=C/c1cc(Br)c(O)c(Br)c1O)c1ccc2c(c1)OCCO2,1,2,16,-23,1,.,.,
CCOC(=O)c1c(C)oc2cc(Cl)c(O)c(CN(C)C)c12,-3,0,10,3,1,.,.,
Cc1cccc(CNCc2ccccc2)c1,-1,0,38*,-3,0,-10,9,
CC(Oc1ccc2c(-c3ccccc3)cc(=O)oc2c1)C(=O)NC(Cc1c[nH]c2ccc(O)cc12)C(=O)O (stereo not given),-3,0,41*,-19,0,39*,-9,
C=CCSC1=N/C(=C\c2cc(OCC)c(OC(C)=O)c([N+](=O)[O-])c2)C(=O)S1,3,0,50*,-24,2,92*,16,
Cc1c(C(=O)O)cccc1-c1ccc(/C=N/Nc2ccc(Br)cc2)o1,5,1,44*,-28,0,38*,2,
COc1ccc(-c2cccc(NC(=O)c3ccc4c(c3)OCO4)c2)nn1,-7,0,.,.,1,.,.,
COCCCN1C(=O)C(=O)/C(=C(/O)c2ccc(S(=O)(=O)N3CCCCC3)cc2)C1c1ccc(F)cc1 (stereo not given),4,0,44*,-49,-1,-4,-29,
COCCN(C(=O)CNC(=O)c1ccco1)C(C(=O)NC1CCCC1)c1ccc(OC)cc1 (stereo not given),5,0,44*,-37,1,-4,6,
CCCCCC/C(C)=C1/SC(=S)NC1=O,1,-1,40*,-5,2,12,0,
CCOc1ccc(NS(=O)(=O)c2cccc(C(=O)N(C)Cc3ccco3)c2)cc1,-1,.,.,.,2,.,.,
Cn1c(N)c(C(=O)COC(=O)c2cc(-c3ccco3)nc3ccccc23)c(=O)n(C)c1=O,.,1,9,-12,.,.,.,
CC(=O)Nc1cccc2c1C(=O)N(c1ccccc1OC(C)=O)C2=O,-1,-1,11,-3,-3,.,.,
N#C/C(=C\c1ccc(O)c(O)c1)S(=O)(=O)c1ccccc1,6,0,38*,-12,0,58*,17,FID counter DR=>79
C#CCOCCOCCOCCNc1nc(N2CCOCC2)nc(N2CCN(C(=O)[C@H](Cc3cc4ccccc4[nH]3)n3cc([C@@H](N)Cc4ccc(O)cc4)nn3)CC2)n1,-2,0,-62,15,0,.,.,
Cc1ccc(C(=O)Nc2ccccc2C(=O)O)cc1S(=O)(=O)NCc1ccccc1,0,0,22,-20,2,.,.,
Cc1cc2nn(-c3ccc(F)cc3)nc2cc1N,-2,4,27,-6,2,.,.,
O=C(COC(=O)Cc1ccsc1)Nc1ccc(Cl)c(S(=O)(=O)N2CCOCC2)c1,-2,0,-13,-8,0,.,.,

# Assay outcomes from PubChem.
